Results published in ChEMBL document CHEMBL1147968, “Novel lbeta-methylcarbapenems having cyclic sulfonamide moieties: synthesis and evaluation of in vitro antibacterial activity” (2007).

Experiments:
Enterococcus faecium = assay: Antibacterial activity against Streptococcus faecium 77A after 18 to 24 hrs by agar dilution method; assay type: functional
How it was run: (§1)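 MICs were determined by agar dilution on test agar. An overnight tryptosoy broth culture was diluted in the same broth to about 10⁶ cells/mL and spotted with an inoculating device onto agar containing serial twofold dilutions of compound. Plates were incubated at 37 °C for 18–20 h, and the MIC was the lowest concentration with no visible growth.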

Streptococcus agalactiae [1] = assay: Antibacterial activity against Streptococcus agalactiae B after 18 to 24 hrs by agar dilution method; assay type: functional; how it was run: as §1
Enterococcus durans = assay: Antibacterial activity against Streptococcus durans D after 18 to 24 hrs by agar dilution method; assay type: functional; how it was run: as §1
Salmonella paratyphi = assay: Antibacterial activity against Salmonella paratyphi A after 18 to 24 hrs by agar dilution method; assay type: functional, Salmonella enterica subsp. enterica serovar Paratyphi A; conditions: Salmonella enterica
How it was run: (§2)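 Agar dilution on test agar with serial twofold dilutions of compound. Overnight tryptosoy broth cultures diluted in the same broth to about 10⁶ cells/mL, then applied with an inoculating device. Plates incubated at 37 °C for 18–20 h.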

Priestia megaterium = assay: Antibacterial activity against Bacillus megaterium after 18 to 24 hrs by agar dilution method; assay type: functional; how it was run: as §1
Pseudomonas aeruginosa [2] = assay: Antibacterial activity against Pseudomonas aeruginosa 9027 after 18 to 24 hrs by agar dilution method; assay type: functional; how it was run: as §1
Staphylococcus aureus [3] = assay: Antibacterial activity against Staphylococcus aureus 1218 after 18 to 24 hrs by agar dilution method; assay type: functional; how it was run: as §1
Staphylococcus = assay: Antibacterial activity against coagulase negative Staphylococcus after 18 to 24 hrs by agar dilution method; assay type: functional
How it was run: (§3)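 Agar dilution on test agar holding serial twofold dilutions of compound. Overnight tryptosoy broth cultures were diluted in the same broth to about 10⁶ cells/mL and spotted with an inoculating device. Plates were incubated at 37 °C for 18–20 h.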

Enterococcus faecalis = assay: Antibacterial activity against Enterococcus faecalis 2347 after 18 to 24 hrs by agar dilution method; assay type: functional; how it was run: as §1
Streptococcus pyogenes = assay: Antibacterial activity against Streptococcus pyogenes 9889 after 18 to 24 hrs by agar dilution method; assay type: functional; how it was run: as §3
Streptococcus agalactiae [4] = assay: Antibacterial activity against Streptococcus agalactiae 32 after 18 to 24 hrs by agar dilution method; assay type: functional; how it was run: as §1
Streptococcus pneumoniae = assay: Antibacterial activity against Streptococcus pneumoniae 0025 after 18 to 24 hrs by agar dilution method; assay type: functional; how it was run: as §1
Haemophilus influenzae = assay: Antibacterial activity against Haemophilus influenzae 1210 after 18 to 24 hrs by agar dilution method; assay type: functional; how it was run: as §1
Escherichia coli [5] = assay: Antibacterial activity against Escherichia coli 04 after 18 to 24 hrs by agar dilution method; assay type: functional; how it was run: as §1
Klebsiella pneumoniae [6] = assay: Antibacterial activity against Klebsiella pneumoniae 523 after 18 to 24 hrs by agar dilution method; assay type: functional; how it was run: as §1
Citrobacter freundii = assay: Antibacterial activity against Citrobacter freundii 323 after 18 to 24 hrs by agar dilution method; assay type: functional; how it was run: as §1
Enterobacter cloacae [7] = assay: Antibacterial activity against Enterobacter cloacae 34 after 18 to 24 hrs by agar dilution method; assay type: functional; how it was run: as §1
Serratia marcescens [8] = assay: Antibacterial activity against Serratia marcescens 3349 after 18 to 24 hrs by agar dilution method; assay type: functional; how it was run: as §1
Acinetobacter baumannii = assay: Antibacterial activity against Acinetobacter baumannii 2289 after 18 to 24 hrs by agar dilution method; assay type: functional; how it was run: as §1
Pseudomonas aeruginosa [9] = assay: Antibacterial activity against Pseudomonas aeruginosa 5455 after 18 to 24 hrs by agar dilution method; assay type: functional; how it was run: as §1
Staphylococcus aureus [10] = assay: Antibacterial activity against Staphylococcus aureus giorgio after 18 to 24 hrs by agar dilution method; assay type: functional; how it was run: as §1
Staphylococcus aureus [11] = assay: Antibacterial activity against Staphylococcus aureus 209P after 18 to 24 hrs by agar dilution method; assay type: functional; how it was run: as §1
Staphylococcus aureus [12] = assay: Antibacterial activity against Staphylococcus aureus 503 after 18 to 24 hrs by agar dilution method; assay type: functional; how it was run: as §1
Micrococcus luteus = assay: Antibacterial activity against Micrococcus luteus ATCC 9341 after 18 to 24 hrs by agar dilution method; assay type: functional; how it was run: as §1
Pseudomonas aeruginosa [13] = assay: Antibacterial activity against Pseudomonas aeruginosa 77/2 after 18 to 24 hrs by agar dilution method; assay type: functional; how it was run: as §1
Pseudomonas aeruginosa [14] = assay: Antibacterial activity against Pseudomonas aeruginosa 110/2 after 18 to 24 hrs by agar dilution method; assay type: functional; how it was run: as §1
Pseudomonas aeruginosa [15] = assay: Antibacterial activity against Pseudomonas aeruginosa 880/2 after 18 to 24 hrs by agar dilution method; assay type: functional; how it was run: as §1
Burkholderia cepacia = assay: Antibacterial activity against Pseudomonas cepacia after 18 to 24 hrs by agar dilution method; assay type: functional; how it was run: as §1
Escherichia coli [16] = assay: Antibacterial activity against Escherichia coli 086 after 18 to 24 hrs by agar dilution method; assay type: functional; how it was run: as §1
Escherichia coli [17] = assay: Antibacterial activity against Escherichia coli 0114 after 18 to 24 hrs by agar dilution method; assay type: functional; how it was run: as §1
Escherichia coli [18] = assay: Antibacterial activity against Escherichia coli 0126 after 18 to 24 hrs by agar dilution method; assay type: functional; how it was run: as §1
Escherichia coli [19] = assay: Antibacterial activity against Escherichia coli V6311/65 after 18 to 24 hrs by agar dilution method; assay type: functional; how it was run: as §1
Escherichia coli [20] = assay: Antibacterial activity against Escherichia coli TEM after 18 to 24 hrs by agar dilution method; assay type: functional; how it was run: as §1
Escherichia coli [21] = assay: Antibacterial activity against Escherichia coli 1507 after 18 to 24 hrs by agar dilution method; assay type: functional; how it was run: as §1
Salmonella typhimurium = assay: Antibacterial activity against Salmonella Typhimurium after 18 to 24 hrs by agar dilution method; assay type: functional, Salmonella enterica subsp. enterica serovar Typhimurium; conditions: Salmonella enterica; how it was run: as §1
Salmonella typhi = assay: Antibacterial activity against Salmonella typhi after 18 to 24 hrs by agar dilution method; assay type: functional, Salmonella enterica subsp. enterica serovar Typhi; conditions: Salmonella enterica; how it was run: as §2
Salmonella = assay: Antibacterial activity against Salmonella orion after 18 to 24 hrs by agar dilution method; assay type: functional; how it was run: as §1
[22] = Antibacterial activity against Salmonella give after 18 to 24 hrs by agar dilution method; assay type: functional, Salmonella enterica subsp. enterica serovar Give; conditions: Salmonella enterica; how it was run: as §1
Serratia marcescens [23] = assay: Antibacterial activity against Serratia marcescens 370 after 18 to 24 hrs by agar dilution method; assay type: functional; how it was run: as §1
Klebsiella pneumoniae [24] = assay: Antibacterial activity against Klebsiella pneumoniae 477 after 18 to 24 hrs by agar dilution method; assay type: functional; how it was run: as §1
Proteus mirabilis [25] = assay: Antibacterial activity against Proteus mirabilis 112/3 after 18 to 24 hrs by agar dilution method; assay type: functional; how it was run: as §1
Enterobacter cloacae [26] = assay: Antibacterial activity against Enterobacter cloacae after 18 to 24 hrs by agar dilution method; assay type: functional; how it was run: as §1
Enterobacter cloacae [27] = assay: Antibacterial activity against Enterobacter cloacae 417 after 18 to 24 hrs by agar dilution method; assay type: functional; how it was run: as §1
Serratia marcescens [28] = assay: Antibacterial activity against Serratia marcescens 6093 after 18 to 24 hrs by agar dilution method; assay type: functional; how it was run: as §1
Serratia marcescens [29] = assay: Antibacterial activity against Serratia marcescens 14273 after 18 to 24 hrs by agar dilution method; assay type: functional; how it was run: as §1
Proteus mirabilis [30] = assay: Antibacterial activity against Proteus mirabilis 174/3 after 18 to 24 hrs by agar dilution method; assay type: functional; how it was run: as §1
Proteus vulgaris = assay: Antibacterial activity against Proteus vulgaris 868 after 18 to 24 hrs by agar dilution method; assay type: functional; how it was run: as §1
Providencia rettgeri [31] = assay: Antibacterial activity against Proteus rettgeri 936 after 18 to 24 hrs by agar dilution method; assay type: functional; how it was run: as §1
Providencia rettgeri [32] = assay: Antibacterial activity against Proteus rettgeri 937 after 18 to 24 hrs by agar dilution method; assay type: functional; how it was run: as §1
Pasteurella multocida = assay: Antibacterial activity against Pasteurella multocida after 18 to 24 hrs by agar dilution method; assay type: functional; how it was run: as §1
Trueperella pyogenes = assay: Antibacterial activity against Corynebacterium pyogenes after 18 to 24 hrs by agar dilution method; assay type: functional; how it was run: as §1
[33] = system: Corynebacterium diphtheriae; assay: Antibacterial activity against Corynebacterium diphtheriae after 18 to 24 hrs by agar dilution method; assay type: functional; how it was run: as §1
Bacillus subtilis = assay: Antibacterial activity against Bacillus subtilis ATCC 6633 after 18 to 24 hrs by agar dilution method; assay type: functional; how it was run: as §1
[34] = Antibacterial activity against Salmonella oranienburg after 18 to 24 hrs by agar dilution method; assay type: functional, Salmonella enterica subsp. enterica serovar Oranienburg; conditions: Salmonella enterica; how it was run: as §1

Measured: MIC

C[C@@H](O)C1C(=O)N2C(C(=O)O)=C(S[C@@H]3CN[C@H](CN4CCCN(C)S4(=O)=O)C3)[C@H](C)C12 (some centres undefined)
3.12 µg/mL: Enterococcus faecalis | Haemophilus influenzae | Acinetobacter baumannii
< 0.01 µg/mL: Enterococcus faecium | Streptococcus pyogenes | Streptococcus agalactiae [4]
0.8 µg/mL: Pseudomonas aeruginosa [14]
0.049 µg/mL: Staphylococcus | Serratia marcescens [8]
0.025 µg/mL: Escherichia coli [5] | Klebsiella pneumoniae [6] | Citrobacter freundii | Enterobacter cloacae [7]
0.1 µg/mL: Enterococcus durans | Salmonella typhimurium | Salmonella | [22] | Serratia marcescens [23] | [34]
0.05 µg/mL: Salmonella paratyphi | Priestia megaterium | Staphylococcus aureus [10] | Escherichia coli [19] | Klebsiella pneumoniae [24] | Pasteurella multocida
0.02 µg/mL: Streptococcus agalactiae [1] | Staphylococcus aureus [11] | Micrococcus luteus | Escherichia coli [16] | Escherichia coli [17] | Escherichia coli [18] | Escherichia coli [21] | Enterobacter cloacae [27]
0.03 µg/mL: Salmonella typhi | Bacillus subtilis
0.2 µg/mL: Proteus mirabilis [25] | Serratia marcescens [28] | Proteus mirabilis [30]
6.25 µg/mL: Staphylococcus aureus [3]
0.01 µg/mL: Streptococcus pneumoniae | Staphylococcus aureus [12] | Escherichia coli [20] | Enterobacter cloacae [26] | Trueperella pyogenes | [33]
0.4 µg/mL: Pseudomonas aeruginosa [15] | Burkholderia cepacia | Serratia marcescens [29] | Proteus vulgaris | Providencia rettgeri [31] | Providencia rettgeri [32]
1.56 µg/mL: Pseudomonas aeruginosa [9]
1.6 µg/mL: Pseudomonas aeruginosa [2] | Pseudomonas aeruginosa [13]
